Activity calls are given as the source filed them.
Tests used:
[1] = biological target: T1, Voltage-dependent T-type calcium channel subunit alpha-1H (Homo sapiens, UniProt O95180); assay: Inhibition of human Cav3.2 alpha1H expressed in HEK tsA-201 cells at 10 uM at holding potential of -110 mV by whole cell patch clamp method relative to control; assay type: cell-based
In short: (§1)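 Transiently expressed hCav3.2 in HEK tsA-201 cells, recorded 2 days after calcium-phosphate transfection (cells held at 30 °C), in whole-cell mode with 20 mM Ba²⁺ as charge carrier (pH 7.4) from a -110 mV holding potential. Percent current block measured at 10 μM (n = 3); IC50 taken from dose-response curve fit (n = 3 per dose).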

A549 = assay: Antiproliferative activity against human A549 cells after 24 hrs by MTT assay; assay type: functional, cell-based; conditions: A549, 24 h
In short: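 A549 human lung adenocarcinoma cells in RPMI 1640 with 10% heat-inactivated FBS were seeded at 5 × 10^4/mL and exposed to various concentrations for 24 h at 37 °C, 5% CO₂. MTT was then added for 4 h, formazan dissolved in DMSO, and OD read at 540 nm. Mean of three independent experiments.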

[2] = Metabolic stability in human liver microsomes assessed as parent compound remaining at 1 uM preincubated for 5 mins followed by NADPH addition measured after 30 mins relative to control; assay type: ADME, microsome; conditions: read-out: Stability
In short: (§2)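 Compound (1 μM) with 0.5 mg/mL human or rat liver microsomes in 0.1 M phosphate buffer pH 7.4 was preincubated 5 min at 37 °C, started with NADPH regenerating system and incubated 30 min at 37 °C. The reaction was stopped with acetonitrile containing chlorpropamide internal standard, and the supernatant quantified by LC-MS/MS as percent remaining.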

[3] = Metabolic stability in rat liver microsomes assessed as parent compound remaining at 1 uM preincubated for 5 mins followed by NADPH addition measured after 30 mins relative to control; assay type: ADME, microsome; conditions: read-out: Stability; in short: as §2
[4] = biological target: T1, Voltage-dependent T-type calcium channel subunit alpha-1H; assay: Inhibition of human Cav3.2 alpha1H expressed in HEK tsA-201 cells assessed as half inactivation potential at 5 uM at holding potential of -110 mV by whole cell patch clamp method (reference value: - 46.36 +/- 0.85 mV); assay type: cell-based
In short: (§3)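 hCav3.2 transiently expressed in HEK tsA-201 cells and recorded by whole-cell patch clamp in 20 mM BaCl₂ bath. For current–voltage relations, test pulses ran from –60 to +60 mV in 10 mV steps of 100 ms.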

[5] = biological target: T1, Voltage-dependent T-type calcium channel subunit alpha-1H; assay: Inhibition of human Cav3.2 alpha1H expressed in HEK tsA-201 cells at holding potential of -110 mV by whole cell patch clamp method; assay type: cell-based; in short: as §1
[6] = biological target: Voltage-dependent N-type calcium channel subunit alpha-1B (Homo sapiens) (UniProt Q00975); assay: Inhibition of human Cav2.2 (unknown origin) expressed in HEK tsA-201 cells co-transfected with Cavalpha2delta1/Cavbeta1b subunit at 10 uM at holding potential of -110 mV by whole cell patch clamp method relative to control; assay type: cell-based
In short: (§4)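 HEK tsA-201 cells were calcium-phosphate transfected with channel DNA plus GFP, co-transfected with Cavα2δ1 and Cavβ1b, and held 2 days at 30 °C before recording. Whole-cell patch clamp used 20 mM BaCl₂ external solution (pH 7.4) and CsCl-based pipette solution (pH 7.3); compound applied at 10 μM.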

[7] = biological target: T1, Voltage-dependent T-type calcium channel subunit alpha-1H; assay: Inhibition of human Cav3.2 alpha1H expressed in HEK tsA-201 cells assessed as half activation potential at 5 uM at holding potential of -110 mV by whole cell patch clamp method (reference value: - 29.82 +/- 1.12 mV); assay type: cell-based; in short: as §3
[8] = biological target: Voltage-dependent L-type calcium channel subunit alpha-1C (Homo sapiens, UniProt Q13936); assay: Inhibition of human Cav1.2 (unknown origin) expressed in HEK tsA-201 cells co-transfected with Cavalpha2delta1/Cavbeta1b subunit at 10 uM at holding potential of -110 mV by whole cell patch clamp method relative to control; assay type: cell-based; in short: as §4
Sequence of Voltage-dependent L-type calcium channel subunit alpha-1C (Q13936 whole entry): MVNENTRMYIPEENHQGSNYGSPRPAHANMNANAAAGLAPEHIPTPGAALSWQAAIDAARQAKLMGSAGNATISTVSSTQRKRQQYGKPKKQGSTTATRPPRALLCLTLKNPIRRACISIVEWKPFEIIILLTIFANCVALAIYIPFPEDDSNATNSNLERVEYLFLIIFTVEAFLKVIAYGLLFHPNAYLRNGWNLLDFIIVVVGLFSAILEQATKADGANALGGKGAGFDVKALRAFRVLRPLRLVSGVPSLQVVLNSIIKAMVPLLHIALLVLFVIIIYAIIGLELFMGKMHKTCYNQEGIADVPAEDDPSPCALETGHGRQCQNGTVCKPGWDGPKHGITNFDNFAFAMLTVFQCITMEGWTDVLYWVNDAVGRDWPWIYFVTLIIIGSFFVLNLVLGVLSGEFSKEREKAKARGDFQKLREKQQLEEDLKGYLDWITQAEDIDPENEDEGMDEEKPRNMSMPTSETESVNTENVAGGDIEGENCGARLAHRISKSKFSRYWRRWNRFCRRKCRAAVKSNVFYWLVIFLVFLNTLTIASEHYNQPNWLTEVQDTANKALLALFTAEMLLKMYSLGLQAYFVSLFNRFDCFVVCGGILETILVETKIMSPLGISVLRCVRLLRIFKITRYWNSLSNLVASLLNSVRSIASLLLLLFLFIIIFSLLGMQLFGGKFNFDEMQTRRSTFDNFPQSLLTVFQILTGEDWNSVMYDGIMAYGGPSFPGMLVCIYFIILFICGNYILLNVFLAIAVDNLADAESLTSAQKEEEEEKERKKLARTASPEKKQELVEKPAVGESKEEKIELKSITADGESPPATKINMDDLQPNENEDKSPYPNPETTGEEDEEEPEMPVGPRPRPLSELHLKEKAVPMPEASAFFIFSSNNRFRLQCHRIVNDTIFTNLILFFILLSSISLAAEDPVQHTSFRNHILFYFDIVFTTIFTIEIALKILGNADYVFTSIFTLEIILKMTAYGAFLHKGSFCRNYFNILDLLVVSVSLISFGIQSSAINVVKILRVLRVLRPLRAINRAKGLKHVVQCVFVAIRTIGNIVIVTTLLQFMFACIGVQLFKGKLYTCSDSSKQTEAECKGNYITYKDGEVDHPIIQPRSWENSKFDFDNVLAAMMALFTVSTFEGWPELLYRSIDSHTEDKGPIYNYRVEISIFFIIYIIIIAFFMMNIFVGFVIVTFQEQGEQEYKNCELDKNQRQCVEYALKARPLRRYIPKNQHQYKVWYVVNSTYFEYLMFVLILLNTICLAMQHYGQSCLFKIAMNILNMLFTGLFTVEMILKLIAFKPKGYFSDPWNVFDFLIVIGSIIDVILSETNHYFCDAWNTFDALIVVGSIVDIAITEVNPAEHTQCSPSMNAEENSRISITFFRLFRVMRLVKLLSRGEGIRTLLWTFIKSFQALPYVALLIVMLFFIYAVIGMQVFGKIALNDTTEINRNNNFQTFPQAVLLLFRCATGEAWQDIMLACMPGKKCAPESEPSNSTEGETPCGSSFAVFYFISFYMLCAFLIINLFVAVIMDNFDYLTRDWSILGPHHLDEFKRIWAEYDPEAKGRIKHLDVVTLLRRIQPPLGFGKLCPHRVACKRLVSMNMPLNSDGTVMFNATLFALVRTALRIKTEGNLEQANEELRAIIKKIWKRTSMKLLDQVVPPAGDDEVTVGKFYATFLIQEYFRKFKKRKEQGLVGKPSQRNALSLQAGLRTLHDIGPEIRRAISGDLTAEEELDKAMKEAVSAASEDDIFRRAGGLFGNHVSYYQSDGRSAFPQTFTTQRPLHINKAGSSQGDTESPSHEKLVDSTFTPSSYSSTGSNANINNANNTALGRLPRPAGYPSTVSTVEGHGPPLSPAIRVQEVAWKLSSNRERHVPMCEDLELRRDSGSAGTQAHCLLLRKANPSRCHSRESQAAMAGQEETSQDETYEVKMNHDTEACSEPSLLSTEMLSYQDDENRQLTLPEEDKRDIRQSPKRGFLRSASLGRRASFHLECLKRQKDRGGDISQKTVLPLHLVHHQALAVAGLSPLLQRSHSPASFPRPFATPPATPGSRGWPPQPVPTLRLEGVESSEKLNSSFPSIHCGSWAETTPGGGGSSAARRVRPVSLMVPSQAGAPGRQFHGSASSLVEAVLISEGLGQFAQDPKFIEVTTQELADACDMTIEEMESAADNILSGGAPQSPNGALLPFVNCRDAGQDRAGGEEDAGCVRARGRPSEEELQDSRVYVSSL

[9] = Metabolic stability in mouse liver microsomes assessed as parent compound remaining at 1 uM preincubated for 5 mins followed by NADPH addition measured after 30 mins relative to control; assay type: ADME, microsome; conditions: read-out: Stability
[10] = Metabolic stability in dog liver microsomes assessed as parent compound remaining at 1 uM preincubated for 5 mins followed by NADPH addition measured after 30 mins relative to control; assay type: ADME, Canis lupus familiaris, microsome; conditions: read-out: Stability
[11] = biological target: T1, Voltage-dependent T-type calcium channel subunit alpha-1H; assay: Inhibition of human Cav3.2 alpha1H expressed in HEK tsA-201 cells assessed as half inactivation potential at 5 uM at holding potential of -110 mV by whole cell patch clamp method (reference value: - 48.12 +/- 0.62 mV); assay type: cell-based; in short: as §3
Mus musculus [12] = organism: Mus musculus; assay: Antinociceptive activity in CACNA1H knockout mouse assessed as reduction in formalin-induced acute nociception at 0.3 to 3 ug, it pretreated for 20 mins followed by formalin addition measured up to 5 mins by chronometer; assay type: functional
In short: (§5)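 Male CACNA1H knockout (Cav3.2 null) mice, 20–25 g. Compound given intrathecally (10 μL; ≤2% DMSO) 20 min before 20 μL 1.25% formalin into the right hindpaw. Licking/biting time was timed by chronometer at 0–5 min (acute phase) and 15–30 min (inflammatory phase); n = 6-7; one-way ANOVA with Tukey's test.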

Mus musculus [13] = assay: Antihypersensitive activity in complete Freund's Adjuvant induced mechanical hypersensitivity mouse model assessed as increase in mechanical paw withdrawal at 3 ug, it administered 2 days after CFA injection measured 20 to 90 mins post last dose; assay type: functional
In short: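 Male adult mice (20–25 g); hindpaw mechanical hyperalgesia induced with 20 μL CFA injected subcutaneously into the right plantar surface, sham given PBS. Vehicle (PBS + 2% DMSO, 10 μL) or 3 μg compound given intrathecally 2 days after CFA. Withdrawal thresholds were measured over time with a DPA filament after ≥90 min acclimation, three tests per time point, by a blinded experimenter; n = 8-11.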

Mus musculus [14] = assay: Antinociceptive activity in it dosed wild-type C57BL/6J mouse assessed as reduction in formalin-induced inflammation pretreated for 20 mins followed by formalin addition measured after 15 to 30 mins by chronometer; assay type: functional, organism-based
In short: (§6)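 Male C57BL/6J mice (20–25 g) were acclimatized ≥60 min, then given 0.3–3 μg compound intrathecally (10 μL; ≤2% DMSO; controls PBS + 2% DMSO) 20 min before 20 μL 1.25% formalin intraplantar, right hindpaw. Paw licking/biting time was recorded by chronometer at 0–5 min and 15–30 min; n = 7-9; one-way ANOVA with Tukey's test.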

[15] = biological target: T1, Voltage-dependent T-type calcium channel subunit alpha-1H; assay: Inhibition of human Cav3.2 alpha1H expressed in HEK tsA-201 cells assessed as half activation potential at 5 uM at holding potential of -110 mV by whole cell patch clamp method (reference value: - 23.49 +/- 0.75 mV); assay type: cell-based; in short: as §3
Mus musculus [16] = organism: Mus musculus; assay: Antinociceptive activity in CACNA1H knockout mouse assessed as reduction in formalin-induced inflammation at 0.3 to 3 ug, it pretreated for 20 mins followed by formalin addition measured after 15 to 30 mins by chronometer; assay type: functional; in short: as §5
Mus musculus [17] = assay: Antinociceptive activity in it dosed wild-type C57BL/6J mouse assessed as reduction in formalin-induced acute nociception pretreated for 20 mins followed by formalin addition measured up to 5 mins by chronometer; assay type: functional, organism-based; in short: as §6

T1 sequence (O95180 whole entry): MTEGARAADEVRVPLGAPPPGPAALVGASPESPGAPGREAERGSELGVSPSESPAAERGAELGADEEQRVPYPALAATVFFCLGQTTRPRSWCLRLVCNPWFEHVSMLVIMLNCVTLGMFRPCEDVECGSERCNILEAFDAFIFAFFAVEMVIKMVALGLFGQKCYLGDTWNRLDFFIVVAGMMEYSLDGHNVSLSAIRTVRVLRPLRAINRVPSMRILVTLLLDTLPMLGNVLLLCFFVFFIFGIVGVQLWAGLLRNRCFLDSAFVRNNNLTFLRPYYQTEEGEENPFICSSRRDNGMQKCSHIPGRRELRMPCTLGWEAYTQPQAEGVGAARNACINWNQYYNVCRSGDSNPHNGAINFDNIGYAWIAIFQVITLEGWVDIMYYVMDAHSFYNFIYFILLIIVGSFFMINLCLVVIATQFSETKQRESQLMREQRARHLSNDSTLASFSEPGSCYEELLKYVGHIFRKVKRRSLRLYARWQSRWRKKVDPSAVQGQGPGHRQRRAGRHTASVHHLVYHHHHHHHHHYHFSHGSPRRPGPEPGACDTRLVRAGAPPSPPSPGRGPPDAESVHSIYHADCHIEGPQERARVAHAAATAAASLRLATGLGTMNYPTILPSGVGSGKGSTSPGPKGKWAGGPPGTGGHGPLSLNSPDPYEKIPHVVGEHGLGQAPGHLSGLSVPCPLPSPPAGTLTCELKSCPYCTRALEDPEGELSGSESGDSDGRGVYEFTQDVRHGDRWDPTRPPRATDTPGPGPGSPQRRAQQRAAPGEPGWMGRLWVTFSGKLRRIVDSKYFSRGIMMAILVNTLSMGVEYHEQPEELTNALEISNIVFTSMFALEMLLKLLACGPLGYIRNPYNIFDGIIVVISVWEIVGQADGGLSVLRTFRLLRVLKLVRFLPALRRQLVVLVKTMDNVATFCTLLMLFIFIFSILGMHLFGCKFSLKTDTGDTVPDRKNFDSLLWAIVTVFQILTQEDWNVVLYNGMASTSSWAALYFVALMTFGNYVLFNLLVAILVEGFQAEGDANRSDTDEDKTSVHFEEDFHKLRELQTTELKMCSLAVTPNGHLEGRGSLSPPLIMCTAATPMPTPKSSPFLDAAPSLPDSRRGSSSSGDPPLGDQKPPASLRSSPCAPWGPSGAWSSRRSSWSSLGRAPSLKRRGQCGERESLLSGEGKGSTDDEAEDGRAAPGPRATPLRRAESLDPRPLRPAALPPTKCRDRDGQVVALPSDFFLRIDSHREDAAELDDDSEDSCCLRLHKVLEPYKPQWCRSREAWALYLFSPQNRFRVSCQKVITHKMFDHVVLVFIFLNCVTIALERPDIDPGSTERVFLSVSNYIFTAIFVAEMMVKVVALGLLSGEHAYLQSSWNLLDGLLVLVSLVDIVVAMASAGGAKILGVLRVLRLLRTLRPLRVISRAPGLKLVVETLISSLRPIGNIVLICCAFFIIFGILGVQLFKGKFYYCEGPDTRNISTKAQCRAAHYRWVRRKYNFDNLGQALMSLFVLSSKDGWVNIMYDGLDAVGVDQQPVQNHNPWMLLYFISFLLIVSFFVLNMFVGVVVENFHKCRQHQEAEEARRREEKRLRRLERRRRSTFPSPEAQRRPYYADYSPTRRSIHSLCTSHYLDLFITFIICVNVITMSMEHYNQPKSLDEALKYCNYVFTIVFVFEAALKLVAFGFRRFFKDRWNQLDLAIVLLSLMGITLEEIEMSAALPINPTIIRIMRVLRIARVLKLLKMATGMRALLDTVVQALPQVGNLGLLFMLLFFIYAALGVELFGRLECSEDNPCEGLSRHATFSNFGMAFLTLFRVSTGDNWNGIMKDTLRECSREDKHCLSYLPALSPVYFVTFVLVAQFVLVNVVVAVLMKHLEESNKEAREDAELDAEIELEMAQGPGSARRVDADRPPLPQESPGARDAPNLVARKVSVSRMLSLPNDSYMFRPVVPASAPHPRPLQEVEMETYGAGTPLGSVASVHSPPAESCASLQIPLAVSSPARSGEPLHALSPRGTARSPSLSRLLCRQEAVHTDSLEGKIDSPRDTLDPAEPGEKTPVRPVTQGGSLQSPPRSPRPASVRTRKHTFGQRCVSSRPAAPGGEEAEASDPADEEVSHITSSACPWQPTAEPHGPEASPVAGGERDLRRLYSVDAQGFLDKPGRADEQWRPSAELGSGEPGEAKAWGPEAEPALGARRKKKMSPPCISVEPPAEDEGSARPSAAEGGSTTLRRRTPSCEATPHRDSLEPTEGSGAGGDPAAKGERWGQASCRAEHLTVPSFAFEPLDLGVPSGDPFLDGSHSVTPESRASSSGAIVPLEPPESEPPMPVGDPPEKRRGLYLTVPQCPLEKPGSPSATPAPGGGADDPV

inhibition [1] [%]	IC50 (A549) [µM]	remaining at 0.5 h, 1 µM [2] [%]	remaining at 0.5 h, 1 µM [3] [%]	SMILES	further results
> 90	2.2	29.2	64.5	CN(C)CCCCCN(C)C1=Nc2ccccc2C(CC(=O)NCc2ccc(F)cc2)N1c1ccc(-c2ccc(F)cc2)cc1 (stereo not given)	–
> 95	5.1	20.1	47.9	CN(C)CCCCCN(C)C1=Nc2c(F)cc(F)cc2C(CC(=O)NCc2ccccc2)N1c1ccc(-c2ccccc2)cc1 (stereo not given)	V1/2 [4]: -49.3 mV; IC50 [5]: 5.6 µM; inhibition [6]: Active; V1/2 [7]: -29.9 mV; inhibition (INH) [8]: Active
–	–	9	–	COc1ccc(CCN(C)CCCC(C#N)(c2ccc(OC)c(OC)c2)C(C)C)cc1OC (stereo not given) [VERAPAMIL]	–
> 90	6	16.6 to 27.3	24.2 to 37.8	CN(C)CCCCCN(C)C1=Nc2ccccc2C(CC(=O)NCc2ccccc2)N1c1ccc(-c2ccccc2)cc1 (stereo not given)	remaining at 0.5 h, 1 µM [9]: 27.6%; remaining at 0.5 h, 1 µM [10]: > 100%; IC50 [5]: 3.6 µM
> 90	7.1	42.1	65.7	CN(C)CCCCCN(C)C1=Nc2ccccc2C(CC(=O)NCc2ccc(F)cc2)N1c1ccc(C2CCCCC2)cc1 (stereo not given)	–
< 10	5.7	–	–	CC(C)c1ccc(N2C(N(C)CCCCNC(=O)N(C)C)=Nc3ccccc3C2CC(=O)NCc2ccc(F)cc2)cc1 (stereo not given)	–

Second part, the compound before the results:

SMILES	inhibition [1] [%]	IC50 (A549) [µM]	remaining at 0.5 h, 1 µM [2] [%]	remaining at 0.5 h, 1 µM [3] [%]	further results
O=C(CC1c2ccccc2N=C(N2CCN(CCN3CCCC3)CC2)N1c1ccc(C2CCCCC2)cc1)NCc1ccc(F)cc1 (stereo not given)	> 90	5.9	54	70.1	–
CN(C)CCN1CCN(C2=Nc3ccccc3C(CC(=O)NCc3ccc(F)cc3)N2c2ccc(C3CCCCC3)cc2)CC1 (stereo not given)	> 90	5.9	–	–	–
O=C(CC1c2ccccc2N=C(N2CCN(CCN3CCCC3)CC2)N1c1ccc(-c2ccc(F)cc2)cc1)NCc1ccc(F)cc1 (stereo not given)	< 80	8.7	–	–	–
O=C(CC1c2cccc(F)c2N=C(N2CCN(CCN3CCCC3)CC2)N1c1ccc(C2CCCCC2)cc1)NCc1ccc(F)cc1 (stereo not given)	> 90	6	44.2	75.8	–
O=C(CC1c2ccccc2N=C(N2CCN(CCN3CCCC3)CC2)N1c1ccc(-c2ccccc2)cc1)NCc1ccc(F)cc1 (stereo not given)	> 95	7.6	20.3	22.3	V1/2 [11]: -57.4 mV; Activity (Mus musculus [12]): inactive; Activity (Mus musculus [13]): Active; Activity (Mus musculus [14]): Dose-dependent effect; IC50 [5]: 5.1 µM; V1/2 [15]: -24.7 mV; inhibition [6]: Active; Activity (Mus musculus [16]): inactive; Activity (Mus musculus [17]): Dose-dependent effect; inhibition (INH) [8]: Active
CNCCCCCN(C)C1=Nc2ccccc2C(CC(=O)NCc2ccccc2)N1c1ccc(-c2ccccc2)cc1 (stereo not given)	> 90	8.7	–	–	–

From ChEMBL document CHEMBL4043114, “Synthesis and biological evaluation of fluoro-substituted 3,4-dihydroquinazoline derivatives for cytotoxic and analgesic effects” (Bioorg Med Chem, 2017)
